Tests used:
Rattus norvegicus [1] = assay: Antihypertensive activity in […] rat model assessed as change in systolic blood pressure at 3 mg/kg, po administered qd measured on day 3; type: functional
Outline: (§1)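 Spontaneously hypertensive rats were dosed orally once daily for 3 days. Systolic blood pressure change was read on day 3 relative to vehicle, with n = 5 per group.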

[2] = Unbound fraction in rhesus monkey plasma; type: ADME, cell-free, Macaca mulatta
[3] = Oral bioavailability in rhesus monkey at 2 mg/kg, qd; type: ADME, organism-based, Macaca mulatta; details: in vivo
[4] = Cardiotoxicity in anesthetized cardiovascular guinea pig model assessed as change in QTc interval administered as iv infusion; type: toxicity, organism-based, Cavia porcellus, Heart; details: in vivo
Outline: (§2)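 Anesthetized guinea pig cardiovascular model, n = 3. The compound was given by IV infusion while the QTc interval was monitored. Unbound plasma concentration was taken as the maximal average peak value.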

Cytochrome P450 3A4 = Cytochrome P450 3A4 (Homo sapiens, UniProt P08684); assay: Inhibition of CYP3A4 (unknown origin); type: ADME
Rattus norvegicus [5] = assay: Antihypertensive activity in […] rat model assessed as increase in diuresis at 3 mg/kg, po qd measured on day 1 post dose relative to control; type: functional
Outline: (§3)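 Spontaneously hypertensive rats dosed orally once daily for 3 days at 3, 10 and 30 mg/kg (reference diuretic at 25 mg/kg); 24 h urine output on day 1 expressed as fold increase over vehicle-treated rats; n = 5 per group.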

[6] = biological target: Sodium channel protein type 5 subunit alpha (Homo sapiens, UniProt Q14524); assay: Inhibition of Nav1.5 (unknown origin)
[7] = Dose normalized AUC in Beagle dog at 2 mg/kg, po administered qd; type: ADME, organism-based, Canis lupus familiaris; details: in vivo
[8] = biological target: T1, ATP-sensitive inward rectifier potassium channel 10 (Homo sapiens, UniProt P78508); assay: Inhibition of Kir4.1 (unknown origin)
T1 sequence (P78508 whole entry): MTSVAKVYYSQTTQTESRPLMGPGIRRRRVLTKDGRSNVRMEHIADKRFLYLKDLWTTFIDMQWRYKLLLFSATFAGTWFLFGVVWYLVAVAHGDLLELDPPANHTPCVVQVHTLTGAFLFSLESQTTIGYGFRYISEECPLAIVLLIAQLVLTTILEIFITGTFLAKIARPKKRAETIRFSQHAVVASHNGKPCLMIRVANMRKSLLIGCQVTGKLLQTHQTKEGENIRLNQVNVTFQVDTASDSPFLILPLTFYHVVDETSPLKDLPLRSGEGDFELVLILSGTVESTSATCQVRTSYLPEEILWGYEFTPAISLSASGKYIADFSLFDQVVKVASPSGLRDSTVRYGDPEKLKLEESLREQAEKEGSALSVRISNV

Rattus norvegicus [9] = assay: Antihypertensive activity in […] rat model assessed as change in systolic blood pressure at 10 mg/kg, po administered qd measured on day 3; type: functional; outline: as §1
[10] = Oral bioavailability in Sprague-Dawley rat at 2 mg/kg; type: ADME, organism-based; details: in vivo
[11] = Stability in rhesus monkey hepatocytes assessed as compound remaining at 90 mins; type: ADME, cell-based, Macaca mulatta, Hepatocyte; details: read-out: Stability
[12] = biological target: T2, Somatostatin receptor type 2 (Homo sapiens, UniProt P30874); assay: Inhibition of Somatostatin receptor type 2 (unknown origin) by radioligand binding assay
[13] = Dose normalized AUC in rhesus monkey at 2 mg/kg, po administered qd; type: ADME, organism-based, Macaca mulatta; details: in vivo
Cytochrome P450 2D6 = Cytochrome P450 2D6 (Homo sapiens, UniProt P10635); assay: Inhibition of CYP2D6 (unknown origin); type: ADME
[14] = Oral bioavailability in Beagle dog at 2 mg/kg administered qd; type: ADME, organism-based, Canis lupus familiaris; details: in vivo
[15] = Half life in rhesus monkey at 1 mg/kg, iv or 2 mg/kg, po administered qd; type: ADME, organism-based, Macaca mulatta; details: in vivo
[16] = Maximum free plasma concentration in iv dosed anesthetized cardiovascular guinea pig model; type: ADME, organism-based, Cavia porcellus; details: in vivo; outline: as §2
Rattus norvegicus [17] = assay: Antihypertensive activity in […] rat model assessed as change in systolic blood pressure at 25 mg/kg, po administered qd measured on day 3; type: functional; outline: as §1
Rattus norvegicus [18] = assay: Antihypertensive activity in […] rat model assessed as increase in diuresis at 25 mg/kg, po qd measured on day 1 post dose relative to control; type: functional; outline: as §3
Rattus norvegicus [19] = assay: Antihypertensive activity in […] rat model assessed as increase in diuresis at 10 mg/kg, po qd measured on day 1 post dose relative to control; type: functional; outline: as §3
[20] = biological target: Voltage-dependent L-type calcium channel subunit alpha-1C (Homo sapiens, UniProt Q13936); assay: Inhibition of Cav1.2 (unknown origin)
[21] = Unbound fraction in rat plasma; type: ADME, cell-free
[22] = Half life in Beagle dog at 1 mg/kg, iv or 2 mg/kg, po administered qd; type: ADME, organism-based, Canis lupus familiaris; details: in vivo
[23] = biological target: T3, ATP-sensitive inward rectifier potassium channel 1 (Homo sapiens, UniProt P48048); assay: Inhibition of human ROMK expressed in CHO cells after 6 mins at -70 mV holding potential by electrophysiology method; type: cell-based
T3 sequence (P48048 whole entry): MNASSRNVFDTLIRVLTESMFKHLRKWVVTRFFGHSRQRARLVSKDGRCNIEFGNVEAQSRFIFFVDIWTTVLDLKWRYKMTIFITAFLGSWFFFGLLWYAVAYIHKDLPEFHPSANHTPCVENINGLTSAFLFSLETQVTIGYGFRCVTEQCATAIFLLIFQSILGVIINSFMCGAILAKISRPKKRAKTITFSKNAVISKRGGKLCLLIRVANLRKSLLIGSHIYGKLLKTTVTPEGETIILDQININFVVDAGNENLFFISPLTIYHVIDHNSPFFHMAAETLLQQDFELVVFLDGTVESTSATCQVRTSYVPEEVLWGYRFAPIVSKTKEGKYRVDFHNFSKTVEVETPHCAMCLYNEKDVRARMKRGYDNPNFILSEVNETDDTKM

Cytochrome P450 2C9 = Cytochrome P450 2C9 (Homo sapiens, UniProt P11712); assay: Inhibition of CYP2C9 (unknown origin); type: ADME
[24] = Stability in human hepatocytes assessed as compound remaining at 90 mins; type: ADME, cell-based, Hepatocyte; details: read-out: Stability
[25] = Stability in rhesus monkey microsomes assessed as compound remaining at 45 mins; type: ADME, Macaca mulatta, Microsome; details: read-out: Stability
[26] = biological target: T2, Somatostatin receptor type 2; assay: Inhibition of Somatostatin receptor type 2 (unknown origin) at 10 uM by radioligand binding assay relative to control
Outline: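 Run within a 115-assay off-target panel of enzyme and radioligand binding assays. Inhibition of somatostatin sst2 ligand binding was recorded at a single concentration of 10 μM.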

[27] = biological target: Voltage-gated inwardly rectifying potassium channel KCNH2 (Homo sapiens, UniProt Q12809); assay: Inhibition of human ERG by electrophysiology method
[28] = Unbound fraction in dog plasma; type: ADME, cell-free, Canis lupus familiaris
[29] = Dose normalized AUC in Sprague-Dawley rat at 2 mg/kg, po; type: ADME, organism-based; details: in vivo
[30] = Apparent permeability in pig LLC-PK1 cells; type: ADME, cell-based, Sus scrofa

T2 sequence (P30874 whole entry): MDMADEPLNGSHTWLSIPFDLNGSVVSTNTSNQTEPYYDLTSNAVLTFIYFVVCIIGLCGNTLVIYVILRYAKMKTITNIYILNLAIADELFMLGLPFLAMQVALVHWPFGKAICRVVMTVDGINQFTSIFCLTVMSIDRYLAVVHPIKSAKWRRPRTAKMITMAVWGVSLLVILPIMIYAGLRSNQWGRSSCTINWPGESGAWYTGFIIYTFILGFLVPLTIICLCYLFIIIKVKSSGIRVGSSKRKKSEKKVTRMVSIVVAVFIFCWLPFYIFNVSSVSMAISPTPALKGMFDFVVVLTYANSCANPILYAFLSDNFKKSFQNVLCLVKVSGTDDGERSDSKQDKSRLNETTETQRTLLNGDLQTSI
Chain of Voltage-dependent L-type calcium channel subunit alpha-1C (Q13936 whole entry): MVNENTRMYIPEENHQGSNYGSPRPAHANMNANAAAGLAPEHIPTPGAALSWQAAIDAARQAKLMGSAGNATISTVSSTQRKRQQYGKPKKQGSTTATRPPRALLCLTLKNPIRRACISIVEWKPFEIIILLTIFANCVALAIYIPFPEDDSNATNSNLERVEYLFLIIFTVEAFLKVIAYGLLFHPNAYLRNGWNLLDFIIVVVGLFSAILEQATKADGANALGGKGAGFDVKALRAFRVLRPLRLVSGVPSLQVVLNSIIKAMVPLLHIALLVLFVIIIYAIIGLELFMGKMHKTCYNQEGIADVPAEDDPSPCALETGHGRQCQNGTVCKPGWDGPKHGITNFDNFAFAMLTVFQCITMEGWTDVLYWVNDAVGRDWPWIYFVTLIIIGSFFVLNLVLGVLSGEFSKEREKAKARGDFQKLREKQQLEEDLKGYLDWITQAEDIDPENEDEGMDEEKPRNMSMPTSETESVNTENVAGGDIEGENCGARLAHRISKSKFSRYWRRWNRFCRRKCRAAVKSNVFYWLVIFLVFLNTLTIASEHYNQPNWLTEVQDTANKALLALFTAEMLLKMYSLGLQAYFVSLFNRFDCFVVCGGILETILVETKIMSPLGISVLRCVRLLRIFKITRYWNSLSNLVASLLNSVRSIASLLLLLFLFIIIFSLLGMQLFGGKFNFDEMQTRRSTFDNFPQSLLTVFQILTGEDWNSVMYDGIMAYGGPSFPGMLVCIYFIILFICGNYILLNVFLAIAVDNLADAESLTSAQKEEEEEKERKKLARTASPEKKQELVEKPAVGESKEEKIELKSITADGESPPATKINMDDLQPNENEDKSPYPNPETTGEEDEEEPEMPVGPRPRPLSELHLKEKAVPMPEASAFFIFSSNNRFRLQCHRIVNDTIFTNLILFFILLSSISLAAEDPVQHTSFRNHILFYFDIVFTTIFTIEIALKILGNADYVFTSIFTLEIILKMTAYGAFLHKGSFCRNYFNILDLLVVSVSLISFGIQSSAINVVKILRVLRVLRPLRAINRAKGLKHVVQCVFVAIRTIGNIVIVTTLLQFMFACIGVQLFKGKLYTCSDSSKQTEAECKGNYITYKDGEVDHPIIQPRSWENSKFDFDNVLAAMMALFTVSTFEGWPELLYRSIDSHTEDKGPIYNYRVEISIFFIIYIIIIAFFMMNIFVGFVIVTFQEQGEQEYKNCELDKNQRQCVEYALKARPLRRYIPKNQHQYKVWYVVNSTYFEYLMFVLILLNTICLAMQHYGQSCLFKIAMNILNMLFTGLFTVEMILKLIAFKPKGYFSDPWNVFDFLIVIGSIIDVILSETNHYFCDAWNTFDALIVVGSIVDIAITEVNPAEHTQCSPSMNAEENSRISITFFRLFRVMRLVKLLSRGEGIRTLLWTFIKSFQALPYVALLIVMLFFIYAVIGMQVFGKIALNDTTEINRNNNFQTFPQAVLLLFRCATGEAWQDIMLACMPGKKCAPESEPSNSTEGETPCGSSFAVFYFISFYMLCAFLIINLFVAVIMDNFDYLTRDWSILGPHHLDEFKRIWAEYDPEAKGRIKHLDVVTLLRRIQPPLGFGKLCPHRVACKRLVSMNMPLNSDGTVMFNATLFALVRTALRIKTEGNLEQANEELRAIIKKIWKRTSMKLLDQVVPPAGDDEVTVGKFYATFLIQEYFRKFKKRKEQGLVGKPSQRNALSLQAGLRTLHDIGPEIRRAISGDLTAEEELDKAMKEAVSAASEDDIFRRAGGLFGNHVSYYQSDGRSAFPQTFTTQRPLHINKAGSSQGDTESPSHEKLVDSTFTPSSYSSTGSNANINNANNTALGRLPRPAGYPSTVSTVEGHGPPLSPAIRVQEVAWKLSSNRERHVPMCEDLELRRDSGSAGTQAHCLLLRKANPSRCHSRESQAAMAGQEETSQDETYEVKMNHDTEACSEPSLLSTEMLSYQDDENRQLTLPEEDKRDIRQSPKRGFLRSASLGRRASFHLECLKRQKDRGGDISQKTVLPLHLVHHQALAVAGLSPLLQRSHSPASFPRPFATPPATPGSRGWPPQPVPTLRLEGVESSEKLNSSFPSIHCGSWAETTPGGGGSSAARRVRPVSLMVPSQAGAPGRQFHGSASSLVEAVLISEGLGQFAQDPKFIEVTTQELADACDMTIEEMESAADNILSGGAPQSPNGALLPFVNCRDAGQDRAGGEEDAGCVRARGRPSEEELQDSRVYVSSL
Chain of Voltage-gated inwardly rectifying potassium channel KCNH2 (Q12809 whole entry): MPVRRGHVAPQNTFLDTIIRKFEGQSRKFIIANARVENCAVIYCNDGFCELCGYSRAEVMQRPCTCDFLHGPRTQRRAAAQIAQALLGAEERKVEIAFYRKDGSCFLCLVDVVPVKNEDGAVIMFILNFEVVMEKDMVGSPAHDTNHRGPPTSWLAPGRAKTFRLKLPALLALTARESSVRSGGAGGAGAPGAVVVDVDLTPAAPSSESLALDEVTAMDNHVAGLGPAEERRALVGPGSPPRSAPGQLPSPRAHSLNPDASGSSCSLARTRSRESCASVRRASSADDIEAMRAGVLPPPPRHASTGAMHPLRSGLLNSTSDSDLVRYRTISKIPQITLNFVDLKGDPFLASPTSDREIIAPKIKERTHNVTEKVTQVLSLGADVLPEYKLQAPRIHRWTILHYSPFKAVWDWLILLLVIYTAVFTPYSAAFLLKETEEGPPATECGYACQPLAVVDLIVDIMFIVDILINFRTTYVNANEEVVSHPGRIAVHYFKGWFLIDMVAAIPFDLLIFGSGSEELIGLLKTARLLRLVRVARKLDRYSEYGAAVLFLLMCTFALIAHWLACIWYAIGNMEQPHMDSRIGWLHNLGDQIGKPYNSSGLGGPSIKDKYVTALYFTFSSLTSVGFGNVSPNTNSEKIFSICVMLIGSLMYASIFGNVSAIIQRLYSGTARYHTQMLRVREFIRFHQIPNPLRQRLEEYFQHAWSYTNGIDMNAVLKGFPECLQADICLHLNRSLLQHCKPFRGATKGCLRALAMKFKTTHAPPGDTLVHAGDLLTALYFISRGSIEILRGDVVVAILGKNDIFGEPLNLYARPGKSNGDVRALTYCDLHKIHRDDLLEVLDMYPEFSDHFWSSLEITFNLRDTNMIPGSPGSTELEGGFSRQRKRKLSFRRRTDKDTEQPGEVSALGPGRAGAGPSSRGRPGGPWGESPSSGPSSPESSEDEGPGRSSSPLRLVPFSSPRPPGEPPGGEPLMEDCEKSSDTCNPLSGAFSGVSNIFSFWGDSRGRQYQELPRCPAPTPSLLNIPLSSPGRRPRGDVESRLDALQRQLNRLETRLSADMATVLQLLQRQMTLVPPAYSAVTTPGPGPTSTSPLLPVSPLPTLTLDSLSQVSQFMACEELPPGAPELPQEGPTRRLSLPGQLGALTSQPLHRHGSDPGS
Chain of Cytochrome P450 3A4 (P08684 whole entry): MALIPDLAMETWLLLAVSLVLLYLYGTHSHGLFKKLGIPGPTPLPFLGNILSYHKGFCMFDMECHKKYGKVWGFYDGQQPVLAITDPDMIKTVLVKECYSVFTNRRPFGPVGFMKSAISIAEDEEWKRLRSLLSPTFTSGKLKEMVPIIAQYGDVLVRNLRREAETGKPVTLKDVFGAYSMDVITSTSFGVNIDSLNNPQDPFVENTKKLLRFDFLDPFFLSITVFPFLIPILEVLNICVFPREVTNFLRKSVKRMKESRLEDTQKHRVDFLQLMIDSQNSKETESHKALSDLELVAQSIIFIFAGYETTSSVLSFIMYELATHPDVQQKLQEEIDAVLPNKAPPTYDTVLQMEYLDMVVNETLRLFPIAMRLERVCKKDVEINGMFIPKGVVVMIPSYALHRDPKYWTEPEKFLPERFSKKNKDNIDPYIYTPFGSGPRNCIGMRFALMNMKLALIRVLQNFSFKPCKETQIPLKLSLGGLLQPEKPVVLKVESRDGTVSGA
Chain of Cytochrome P450 2C9 (P11712 whole entry): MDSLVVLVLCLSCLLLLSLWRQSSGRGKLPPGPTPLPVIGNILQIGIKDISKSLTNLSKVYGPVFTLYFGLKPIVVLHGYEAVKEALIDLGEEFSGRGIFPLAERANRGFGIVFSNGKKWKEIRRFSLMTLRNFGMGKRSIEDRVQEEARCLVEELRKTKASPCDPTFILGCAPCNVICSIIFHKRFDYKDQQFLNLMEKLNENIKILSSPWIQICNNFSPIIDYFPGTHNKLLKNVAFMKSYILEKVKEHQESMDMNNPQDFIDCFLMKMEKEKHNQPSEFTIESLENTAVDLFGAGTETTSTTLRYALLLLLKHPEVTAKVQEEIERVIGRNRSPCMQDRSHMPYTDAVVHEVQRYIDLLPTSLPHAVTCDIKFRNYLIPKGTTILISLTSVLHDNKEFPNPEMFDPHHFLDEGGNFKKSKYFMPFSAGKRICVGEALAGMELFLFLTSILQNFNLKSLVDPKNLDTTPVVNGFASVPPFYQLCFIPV

Work on `Cc1c([C@@H]2CN3CCN(C(=O)Cc4ccc(-n5cnnn5)cn4)C[C@H]3CO2)ccc(F)c1C#N` yielded an Activity (Rattus norvegicus [1]) of -9 mmHg, a fraction unbound [2] of 0.6 and a bioavailability [3] of 67%. For the same compound, the Activity [4] was “Non-Toxic”, the IC50 (Cytochrome P450 3A4) was greater than 50 µM and the “fold change (FC)” value (Rattus norvegicus [5]) was 1.4. It also gave an IC50 [6] greater than 30 µM, an AUC/dose [7] of 16.7 µM·kg·h/mg and an IC50 [8] greater than 100 µM. For the same compound, the Activity (Rattus norvegicus [9]) was -16 mmHg, the bioavailability [10] was 46% and the remaining at 1.5 h [11] was 92%. It also gave an IC50 [12] of 4.1 µM, an AUC/dose [13] of 6 µM·kg·h/mg and an IC50 (Cytochrome P450 2D6) greater than 50 µM. The bioavailability [14] was 100%, the half-life [15] was 5 h and the “Cp(f)max” value [16] was 83 µM. For the same compound, the Activity (Rattus norvegicus [17]) was -12 mmHg, the “fold change (FC)” value (Rattus norvegicus [18]) was 1.05 and the “fold change (FC)” value (Rattus norvegicus [19]) was 1.6. The IC50 [20] was greater than 30 µM, the fraction unbound [21] was 0.48 and the half-life [22] was 17.3 h. For the same compound, the IC50 [23] was 0.073 µM, the IC50 (Cytochrome P450 2C9) was greater than 50 µM and the remaining at 1.5 h [24] was 99%. It also gave a remaining at 0.75 h [25] of 72%, an inhibition [26] greater than 50% and an IC50 [27] of 20.3 µM. For the same compound, the fraction unbound [28] was 0.52, the AUC/dose [29] was 0.79 µM·kg·h/mg and the Papp [30] was “Permeable”.

From ChEMBL document CHEMBL3868612, “Discovery of a potent and selective ROMK inhibitor with improved pharmacokinetic properties based on an octahydropyrazino[2,1-c][1,4]oxazine scaffold” (Bioorg Med Chem Lett, 2016)
